Test results reported in article PMC9574854 (Journal of Medicinal Chemistry, 2022).

What was measured:
PfGSK3 = molecular target: T1, PfGSK3 (Plasmodium falciparum, UniProt O77344); test: KinaseSeeker split luciferase assay on PfGSK3; assay type: biochemical; conditions: for activity on PfGSK3, in words: screen at 1 μM
T1 sequence (O77344 1-440): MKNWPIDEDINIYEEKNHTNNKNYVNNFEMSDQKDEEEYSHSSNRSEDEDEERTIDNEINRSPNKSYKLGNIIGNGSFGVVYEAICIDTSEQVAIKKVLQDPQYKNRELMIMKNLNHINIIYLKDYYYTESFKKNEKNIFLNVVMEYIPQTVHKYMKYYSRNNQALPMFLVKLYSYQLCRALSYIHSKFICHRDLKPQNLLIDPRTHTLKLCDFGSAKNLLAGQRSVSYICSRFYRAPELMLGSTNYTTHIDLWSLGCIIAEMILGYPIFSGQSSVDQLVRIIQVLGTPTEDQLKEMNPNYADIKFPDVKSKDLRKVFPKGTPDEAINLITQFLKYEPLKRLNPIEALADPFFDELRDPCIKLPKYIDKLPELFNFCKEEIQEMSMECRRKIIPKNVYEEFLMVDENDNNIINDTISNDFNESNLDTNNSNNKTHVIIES
Outline: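 Split-luciferase binding assay: lysate with Cfluc-PfGSK3 fusion plus Fos-Nfluc, incubated 2 h with test compound in DMSO (or DMSO control) and a kinase-specific probe. Luminescence was read immediately after luciferin reagent. % inhibition = (control − sample)/control × 100. Compounds were first counter-screened against split luciferase, then screened at 1 μM.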

PfPK6 = molecular target: T2, PfPK6 (Plasmodium falciparum, UniProt Q8IDW1); test: KinaseSeeker split luciferase assay on PfPK6; assay type: biochemical; conditions: for remaining activity at 1 µM: read-out: PfPK6 PoC@1 μM
T2 sequence (Q8IDW1 1-305): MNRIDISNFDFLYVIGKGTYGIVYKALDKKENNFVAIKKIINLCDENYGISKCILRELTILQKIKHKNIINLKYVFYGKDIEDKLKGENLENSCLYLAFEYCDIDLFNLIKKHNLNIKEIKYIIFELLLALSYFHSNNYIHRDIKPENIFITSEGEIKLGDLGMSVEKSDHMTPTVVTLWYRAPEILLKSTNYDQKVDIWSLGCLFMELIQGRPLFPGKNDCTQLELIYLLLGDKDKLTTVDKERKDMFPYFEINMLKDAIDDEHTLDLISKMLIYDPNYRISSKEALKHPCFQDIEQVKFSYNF

| activity on PfGSK3, in words (PfGSK3) | remaining activity at 1 µM (PfPK6) [%] | SMILES | further results |
| --- | --- | --- | --- |
| failed to inhibit | 100 | c1ccc(Nc2nccc(-c3cc4ccccc4s3)n2)cc1 [Compound 4a, 4-(Benzo[b]thiophen-2-yl)-N-phenylpyrimidin-2-amine] | activity on PfPK6, in words (PfPK6; screen at 1 μM): failed to inhibit |
| – | 100 | COc1ccccc1Nc1nccc(-c2cc3ccccc3s2)n1 [Compound 4g, 4-(Benzo[b]thiophen-2-yl)-N-(2-methoxyphenyl)pyrimidin-2-amine] | – |
| inactivity | – | O=C(c1ccc(Nc2nccc(-c3cccs3)n2)cc1)N1CCC(N2CCCC2)CC1 [Compound 18c, (4-(Pyrrolidin-1-yl)piperidin-1-yl)(4-((4-(thiophen-2-yl)pyrimidin-2-yl)amino)phenyl)methanone] | – |
| inactive | – | O=C(c1ccc(Nc2nccc(-c3ccc(-c4ccccc4)s3)n2)cc1)N1CCC(N2CCCC2)CC1 [Compound 18k, (4-((4-(5-Phenylthiophen-2-yl)pyrimidin-2-yl)amino)phenyl)(4-(pyrrolidin-1-yl)piperidin-1-yl)methanone] | – |
| – | 100 | Clc1cccc(Nc2nccc(-c3cc4ccccc4s3)n2)c1 [Compound 4c, 4-(Benzo[b]thiophen-2-yl)-N-(3-chlorophenyl)pyrimidin-2-amine] | – |
| – | 100 | O=C(O)c1ccc(Nc2nccc(-c3cc4ccccc4s3)n2)cc1 [Compound 6, 4-((4-(Benzo[b]thiophen-2-yl)pyrimidin-2-yl)amino)benzoic acid] | – |
| – | – | O=C(c1ccc(Nc2nccc(-c3ccc(Cl)s3)n2)cc1)N1CCC(N2CCCC2)CC1 [Compound 18j, (4-((4-(5-Chlorothiophen-2-yl)pyrimidin-2-yl)amino)phenyl)(4-(pyrrolidin-1-yl)piperidin-1-yl)methanone] | LE PfPK6 (ligand efficiency) (PfPK6; PfPK6 pIC50/number of heavy atoms in the molecule): 0.30 |
| – | – | O=C(NC1CC1)c1ccc(Nc2nccc(-c3cc4ccccc4s3)n2)cc1 [Compound 9j, 4-((4-(Benzo[b]thiophen-2-yl)pyrimidin-2-yl)amino)-N-cyclopropylbenzamide] | fold increase in potency on PfGSK3 (PfGSK3; compared to IKK16): roughly 2 fold |
| – | – | Cc1ccc(-c2nc(Nc3ccc(C(=O)NCCCN4CCOCC4)cc3)ncc2Cl)s1 [Compound 23f, 4-((5-Chloro-4-(5-methylthiophen-2-yl)pyrimidin-2-yl)amino)-N-(3-morpholinopropyl)benzamide] | IC50 (PfGSK3): < 0.1 µM |
| did not show significant activity | – | Cc1cnc(Nc2ccc(C(=O)NCCCN3CCOCC3)cc2)nc1-c1ccc(Cl)s1 [Compound 23g, 4-((4-(5-Chlorothiophen-2-yl)-5-methylpyrimidin-2-yl)amino)-N-(3-morpholinopropyl)benzamide] | – |
| did not reach our threshold | – | Cc1ccc(-c2nc(Nc3ccc(C(=O)N4CCC(N5CCCC5)CC4)cc3)ncc2C)s1 [Compound 23a, (4-((5-Methyl-4-(5-methylthiophen-2-yl)pyrimidin-2-yl)amino)phenyl)(4-(pyrrolidin-1-yl)piperidin-1-yl)methanone] | – |
| – | – | O=C(c1ccc(Nc2nccc(-c3cc4ccccc4s3)n2)cc1)N1CCC(N2CCCCC2)CC1 [Compound 9b, [1,4′-Bipiperidin]-1′-yl(4-((4-(benzo[b]thiophen-2-yl)pyrimidin-2-yl)amino)phenyl)methanone] | fold increase in potency on PfPK6 (PfPK6; compared to IKK16): ~4 fold |
| – | 100 | Clc1ccccc1Nc1nccc(-c2cc3ccccc3s2)n1 [Compound 4d, 4-(Benzo[b]thiophen-2-yl)-N-(2-chlorophenyl)pyrimidin-2-amine] | – |
| – | 100 | COc1cccc(Nc2nccc(-c3cc4ccccc4s3)n2)c1 [Compound 4f, 4-(Benzo[b]thiophen-2-yl)-N-(3-methoxyphenyl)pyrimidin-2-amine] | – |
| – | – | O=C(c1ccc(Nc2nccc(-c3ccc(COCC(F)(F)F)s3)n2)cc1)N1CCC(N2CCCC2)CC1 [Compound 18m, (4-(Pyrrolidin-1-yl)piperidin-1-yl)(4-((4-(5-((2,2,2-trifluoroethoxy)methyl)thiophen-2-yl)pyrimidin-2-yl)amino)phenyl)methanone] | fold increase in potency on PfPK6 (PfPK6; compared to its alcohol counterpart (18l)): ~2 fold |
